ChEMBL document CHEMBL1782035, “Synthesis and SAR of piperazine amides as novel c-jun N-terminal kinase (JNK) inhibitors” (Bioorg Med Chem Lett, 2009)
The source made the active and inactive calls. No cut-off for these calls is given here.

Tests used:
[1] = target: Mitogen-activated protein kinase 10 (Homo sapiens, UniProt P53779); experiment: Inhibition of JNK3 using biotinylated ATF2 and ATP substrates by HTRF assay
How it was run: (§1)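 HTRF kinase assay with final JNK1 at 0.1 nM or JNK3 at 0.3 nM, biotinylated ATF-2 at 0.4 nM and ATP at 1 μM. Phospho-Thr71-ATF-2 product was detected with a Europium-cryptate anti-phospho-Thr71-ATF-2 antibody and a streptavidin-allophycocyanin-XL acceptor. 10-point dose-response curves were run in duplicate, and IC50 was obtained from a four-parameter logistic fit.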

[2] = target: Mitogen-activated protein kinase 8 (Homo sapiens, UniProt P45983); experiment: Inhibition of JNK1 using biotinylated ATF2 and ATP substrates by HTRF assay; how it was run: as §1
Mitogen-activated protein kinase 8, sequence (P45983 whole entry): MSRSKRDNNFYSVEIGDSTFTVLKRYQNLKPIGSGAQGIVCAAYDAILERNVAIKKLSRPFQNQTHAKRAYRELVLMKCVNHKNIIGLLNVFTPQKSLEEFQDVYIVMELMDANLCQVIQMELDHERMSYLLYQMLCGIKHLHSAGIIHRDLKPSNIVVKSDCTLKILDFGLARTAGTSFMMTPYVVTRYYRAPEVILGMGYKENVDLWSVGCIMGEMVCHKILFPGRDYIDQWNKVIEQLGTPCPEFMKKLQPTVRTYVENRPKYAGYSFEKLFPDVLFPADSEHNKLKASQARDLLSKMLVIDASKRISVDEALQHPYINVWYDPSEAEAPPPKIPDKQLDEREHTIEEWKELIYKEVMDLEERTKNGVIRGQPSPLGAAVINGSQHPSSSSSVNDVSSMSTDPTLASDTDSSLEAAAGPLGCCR

[3] = Inhibition of p38
[4] = Inhibition of JNK-mediated c-jun phosphorylation in rat INS-1 cells by ELISA incubated for 3 hrs at 37 degC; type: cell-based; settings: INS1, 3 h
How it was run: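 INS-1 β-pancreatic cells seeded at 3.5 × 10^4 cells/well in RPMI 1640 with 10% FBS, cultured overnight at 37 °C, 5% CO2. Cells exposed 3 h to 4 mM streptozoicin plus inhibitor (DMSO) in a 10-point dilution spanning four logs, then lysed. Phospho-c-jun captured overnight at 4 °C by sandwich ELISA, TMB read at 450 nm; EC50 from four-parameter logistic.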

Mitogen-activated protein kinase 10, sequence (P53779 whole entry): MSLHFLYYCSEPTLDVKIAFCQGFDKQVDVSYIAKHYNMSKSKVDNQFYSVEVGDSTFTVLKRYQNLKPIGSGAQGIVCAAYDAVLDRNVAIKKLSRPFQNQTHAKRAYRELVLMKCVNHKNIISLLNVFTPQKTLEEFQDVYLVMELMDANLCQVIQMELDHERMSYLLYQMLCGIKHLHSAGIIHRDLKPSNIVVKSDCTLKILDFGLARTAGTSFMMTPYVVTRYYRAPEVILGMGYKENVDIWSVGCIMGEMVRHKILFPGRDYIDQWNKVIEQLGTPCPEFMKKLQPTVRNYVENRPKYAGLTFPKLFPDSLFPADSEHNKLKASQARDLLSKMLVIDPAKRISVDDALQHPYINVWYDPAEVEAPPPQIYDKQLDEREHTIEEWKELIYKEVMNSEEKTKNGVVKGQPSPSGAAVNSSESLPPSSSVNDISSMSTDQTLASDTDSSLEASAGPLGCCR

C=CCN1CCN(c2c(Cl)cccc2NC(=O)c2csc(C)n2)CC1
IC50 [1]: 5800 nM

Cc1cccc(NC(=O)c2ccc(C(F)F)o2)c1N1CCC2(CC1)OCCO2
IC50 [2]: 260 nM
IC50 [1]: 350 nM

C=CCN1CCN(c2c(Cl)cccc2NC(=O)c2cccc(Br)n2)CC1
IC50 [1]: 2000 nM

C=CCN1CCN(c2c(Cl)cccc2NC(=O)c2cccc(Br)c2)CC1
IC50 [2]: 7100 nM
IC50 [1]: 6400 nM

C#CCN1CCN(c2c(Cl)cccc2NC(=O)c2ccc(Br)o2)CC1
IC50 [2]: 140 nM
inhibition [3]: inactive

CC(=O)Nc1ccc(C(=O)Nc2cccc(C)c2N2CCC3(CC2)OCCO3)o1
IC50 [2]: 5800 nM
IC50 [1]: 11000 nM

C=CCN1CCN(c2c(Cl)cccc2NC(=O)c2ccc(Br)o2)CC1
IC50 [2]: 240 nM
inhibition [3]: inactive
IC50 [1]: 330 nM

C=CCN1CCN(c2c(C)cccc2NC(=O)c2ccc(Br)o2)CC1
IC50 [2]: 180 nM
inhibition [3]: inactive
IC50 [1]: 200 nM

O=C(Nc1cccc(Cl)c1N1CCN(c2ccccn2)CC1)c1ccc(Br)o1
IC50 [2]: 1200 nM
inhibition [3]: inactive
IC50 [1]: 1000 nM

CC(C)(C)OC(=O)N1CCN(c2c(Cl)cccc2NC(=O)c2ccc(Br)o2)CC1
IC50 [2]: 6300 nM
inhibition [3]: inactive
IC50 [1]: > 20000 nM

CC(=O)N1CCN(c2c(Cl)cccc2NC(=O)c2ccc(Br)o2)CC1
IC50 [2]: 600 nM
inhibition [3]: inactive
IC50 [1]: 810 nM

Cc1ccc(C(=O)Nc2cccc(C)c2N2CCC3(CC2)OCCO3)o1
IC50 [2]: 330 nM
IC50 [1]: 530 nM

C=CCN1CCN(c2c(Cl)cccc2NC(=O)c2ccno2)CC1
IC50 [1]: 5000 nM

O=C(Nc1cccc(Cl)c1N1CCN(Cc2ccccc2)CC1)c1ccc(Br)o1
IC50 [2]: 880 nM
inhibition [3]: inactive
IC50 [1]: 1100 nM

C=CCN1CCN(c2c(Cl)cccc2NC(=O)c2nc(Br)cs2)CC1
IC50 [2]: 1800 nM
IC50 [1]: 1800 nM

CC(C)N1CCN(c2c(Cl)cccc2NC(=O)c2ccc(Br)o2)CC1
IC50 [2]: 1500 nM
inhibition [3]: inactive
IC50 [1]: 2200 nM

C=C(C)CN1CCN(c2c(Cl)cccc2NC(=O)c2ccc(Br)o2)CC1
IC50 [4]: 3300 nM
IC50 [2]: 400 nM
inhibition [3]: inactive
IC50 [1]: 540 nM

O=C(Nc1cccc(Cl)c1N1CCN(C2CC2)CC1)c1ccc(Br)o1
IC50 [2]: 180 nM
inhibition [3]: inactive
IC50 [1]: 960 nM

C#CCN1CCN(c2c(F)cccc2NC(=O)c2ccc(Br)o2)CC1
IC50 [2]: 110 nM
inhibition [3]: inactive
IC50 [1]: 290 nM

C=CCN1CCN(c2c(Cl)cccc2NC(=O)c2ccc[nH]2)CC1
IC50 [2]: 4500 nM
IC50 [1]: 8900 nM

Cc1cccc(NC(=O)c2ccc(Br)o2)c1N1CCC2(CC1)OCCO2
IC50 [2]: 90 nM
IC50 [1]: 60 nM

CN1CCN(c2c(Cl)cccc2NC(=O)c2ccc(Br)o2)CC1
IC50 [2]: 360 nM
inhibition [3]: inactive
IC50 [1]: 1200 nM

O=C(Nc1cccc(Cl)c1N1CCN(Cc2ccco2)CC1)c1ccc(Br)o1
IC50 [2]: 270 nM
inhibition [3]: inactive
IC50 [1]: 250 nM

CCc1ccc(C(=O)Nc2cccc(C)c2N2CCC3(CC2)OCCO3)o1
IC50 [2]: 1400 nM
IC50 [1]: 1000 nM

CCN1CCN(c2c(Cl)cccc2NC(=O)c2ccc(Br)o2)CC1
IC50 [2]: 490 nM
IC50 [3]: > 20000 nM

C=CCN1CCN(c2c(Cl)cccc2NC(=O)c2cscn2)CC1
IC50 [1]: 2300 nM

CCCN1CCN(c2c(Cl)cccc2NC(=O)c2ccc(Br)o2)CC1
IC50 [2]: 630 nM
inhibition [3]: inactive
IC50 [1]: 900 nM

C=CCN1CCN(c2c(NC(=O)c3ccc(Br)o3)cccc2Nc2ccccc2)CC1
IC50 [2]: > 20000 nM
inhibition [3]: inactive
IC50 [1]: > 20000 nM

Cc1cccc(NC(=O)c2ccc(C#N)o2)c1N1CCC2(CC1)OCCO2
IC50 [2]: 230 nM
IC50 [1]: 210 nM

COc1ccc(C(=O)Nc2cccc(C)c2N2CCC3(CC2)OCCO3)o1
IC50 [2]: 450 nM
IC50 [1]: 620 nM

C=CCN1CCN(c2c(Cl)cccc2NC(=O)c2cccc(C)n2)CC1
IC50 [2]: 1800 nM
IC50 [1]: 2000 nM

Cc1cccc(NC(=O)c2ccc(Nc3ccccc3)o2)c1N1CCC2(CC1)OCCO2
IC50 [2]: > 20000 nM
IC50 [1]: > 20000 nM

Cc1cccc(NC(=O)c2ccc(F)o2)c1N1CCC2(CC1)OCCO2
IC50 [2]: 210 nM
IC50 [1]: 410 nM

Cc1cccc(NC(=O)c2ccc(Cc3ccccc3)o2)c1N1CCC2(CC1)OCCO2
IC50 [2]: 3200 nM
IC50 [1]: 4800 nM

O=C(Nc1cccc(Cl)c1N1CCN(CCc2ccccc2)CC1)c1ccc(Br)o1
IC50 [2]: 900 nM
inhibition [3]: inactive
IC50 [1]: 1400 nM

C=CCN1CCN(c2c(NC(=O)c3ccc(Br)o3)cccc2C(F)(F)F)CC1
IC50 [2]: > 20000 nM
inhibition [3]: inactive
IC50 [1]: > 20000 nM

C=CCN1CCN(c2c(NC(=O)c3ccc(Br)o3)cccc2-c2ccccc2)CC1
IC50 [2]: > 20000 nM
inhibition [3]: inactive
IC50 [1]: > 20000 nM

C=CCN1CCN(c2c(Cl)cccc2NC(=O)c2cnc(Br)s2)CC1
IC50 [2]: 330 nM
IC50 [1]: 310 nM

O=C(Nc1cccc(Cl)c1N1CCN(C(=O)C(F)(F)F)CC1)c1ccc(Br)o1
IC50 [2]: > 20000 nM
inhibition [3]: inactive
IC50 [1]: > 20000 nM

Cc1cccc(NC(=O)c2ccc(Cl)o2)c1N1CCC2(CC1)OCCO2
IC50 [2]: 40 nM
IC50 [1]: 80 nM

C=CCN1CCN(c2c(Cl)cccc2NC(=O)c2ccc(C#N)cn2)CC1
IC50 [2]: > 20000 nM
IC50 [1]: > 20000 nM

O=C(Nc1cccc(Cl)c1N1CCNCC1)c1ccc(Br)o1
IC50 [2]: 4100 nM
inhibition [3]: inactive
IC50 [1]: 9900 nM

CC#Cc1ccc(C(=O)Nc2cccc(C)c2N2CCC3(CC2)OCCO3)o1
IC50 [2]: 110 nM
IC50 [1]: 110 nM

C=CCN1CCN(c2c(Br)cccc2NC(=O)c2ccc(Br)o2)CC1
IC50 [2]: > 20000 nM
inhibition [3]: inactive
IC50 [1]: > 20000 nM

C=CCN1CCN(c2c(Cl)cccc2NC(=O)c2ncccn2)CC1
IC50 [2]: > 20000 nM
IC50 [1]: > 20000 nM
